Our source for the IC50 and inhibition values is ChEMBL document CHEMBL2321691 (J Med Chem, 2013).

Assay [1] has as its system HL-60. Briefly: Cytotoxicity against human HL60 cells assessed as growth inhibition after 72 hrs by XTT assay. It counts as functional, cell-based. The following applies: HL-60, 72 h. Summed up:
(§1)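 Cells seeded at 1.5 x 10^3 per well (A549, HeLa, HT-29) or 3 x 10^3 (HL-60) in medium with 10% heat-inactivated FBS. Compound tested from 10-5 to 10-13 M for 72 h at 37 °C, then XTT readout. […] Triplicate wells, three experiments; mean ± S.D.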

In assay [2] the test system is HeLa. Briefly: Cytotoxicity against human HeLa cells assessed as growth inhibition after 72 hrs by XTT assay.
Assay [3] is filed under the species Bos taurus. Briefly: Inhibition of bovine brain tubulin polymerization at 20 uM after 30 mins by spectrophotometry. The procedure, abridged: (§2)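 Bovine brain tubulin at 1.5 mg/mL, pH 6.7, in 0.1 M MES, 1 mM EGTA, 1 mM MgCl2, 1 mM β-ME, 1.5 mM GTP with ligand. Incubated 20 °C for 30 min, then on ice 10 min. Assembly read as the A450 rise on a shift from 4 to 38 °C; inhibition is plateau minus baseline against ligand-free control. IC50 from monoexponential fits.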

Assay [4] deals with HT-29. Briefly: Cytotoxicity against human HT-29 cells assessed as growth inhibition after 72 hrs by XTT assay. Type of assay: functional, cell-based. Particulars: HT-29, 72 h. Summed up: as §1
(In general: Tetrazolium dyes change colour on reduction, which living cells bring about.)

Assay [5] has as its system A549. Briefly: Cytotoxicity against human A549 cells assessed as growth inhibition after 72 hrs by XTT assay. It counts as functional, cell-based. The following applies: A549, 72 h. Summed up:
as §1

Assay [6] in a line: Inhibition of bovine brain tubulin polymerization after 30 mins by spectrophotometry. Details: species or system Bos taurus. The procedure, abridged:
as §2

For assay [7], the system named is HeLa. Briefly: Inhibition of microtubule system in human HeLa cells at 10 nM after 18 hrs by confocal microscopic analysis. Type of assay: cell-based. Summed up:
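HeLa cells grown on poly-L-lysine coverslips and treated 18 h at 10^-8 M. Washed in HPEM (pH 6.6), fixed 15 min in 4% paraformaldehyde, permeabilized with 0.5% Triton X-100. Stained with anti-α-tubulin (1:150, 1 h), then CY3 anti-mouse IgG (1:100, 1 h, 4 °C). Imaged by confocal microscopy; representative of at least three experiments.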

The source made the active and inactive calls. The rule behind the calls is not given here.

In general, IC50 refers to the point on the concentration scale where inhibition reaches its midpoint. For orientation: inhibition means how much of the control response was suppressed.

With `COc1ccc(C(=CC=O)c2ccc3c(c2)c(C=O)cn3C)c(OC)c1OC`, the IC50 in assay [1] amounted to 300 nM; in assay [2] it was 300 nM; in assay [4], 300 nM; in assay [5] it was 350 nM; in assay [6] it was 5900 nM. The compound further showed an inhibition in assay [3] of 98%.

For `C=C(c1ccc2c(c1)c(C=O)cn2C)c1ccc(OC)c(OC)c1OC`, the IC50 in assay [1] was determined as 32 nM; in assay [2], 32 nM; in assay [4], 230 nM; in assay [5], 1800 nM; in assay [6] it was 4000 nM. In assay [7], the inhibition result was “Active”. Also, in assay [3], the inhibition was 98%.

For `COc1cc(C(=O)c2nc3cc(Br)ccc3n2C)cc(OC)c1OC`, the concentration for half-maximal inhibition (IC50) amounted to 29 nM in assay [1], 190 nM in assay [2], 340 nM in assay [4] and 400 nM in assay [5]. The compound further came in with an inhibition in assay [3] of 37%.

On to `C=C(c1cc(OC)c(OC)c(OC)c1)c1ccc2c(c1)c(C=NO)cn2C`, for which the IC50 in assay [1] came out at 21 nM; in assay [2] it was 6.2 nM; in assay [4] it was 33 nM; in assay [5] it was 30 nM; in assay [6], 2600 nM. For the same compound, the inhibition result in assay [7] was “Active”. Moreover, in assay [3], the inhibition worked out at 93%.

On to `COc1cc(C(C)c2ccc3[nH]cc(C=O)c3c2)cc(OC)c1OC` (stereo not given), for which the IC50 in assay [1] turned out to be 5400 nM; in assay [2], 5800 nM; in assay [4], 5800 nM; in assay [5] it was 9100 nM. Moreover, the inhibition in assay [3] turned out to be 0%.

As for `COc1cc(C(=O)c2ccc3c(c2)c(C(=O)O)cn3C)cc(OC)c1OC`, the IC50 was greater than 10000 nM in assay [1], 7000 nM in assay [2], greater than 10000 nM in assay [4] and greater than 10000 nM in assay [5]. The inhibition in assay [3] is 2%.

As to `C=C(c1cc(OC)c(OC)c(OC)c1)c1ccc2c(c1)c(C=NN)cn2C`, the IC50 in assay [1] is 180 nM; in assay [2] it was 38 nM; in assay [4], 300 nM; in assay [5] it was 3200 nM. In assay [3], this compound returned an inhibition of 12%.

Consider `COc1cc(C(=O)c2ccc3ocnc3c2)cc(OC)c1OC`, for which the IC50 was found to be 470 nM in assay [1], 340 nM in assay [2], 2800 nM in assay [4] and 10000 nM in assay [5]. In assay [3], this compound showed an inhibition of 0%.

For `C=C(c1ccc2c(c1)c(C#N)cn2C)c1ccc(OC)c(OC)c1OC`, the IC50 in assay [1] came out at 27 nM; in assay [2] it was 32 nM; in assay [4] it was 32 nM; in assay [5] it was 360 nM; in assay [6], 2200 nM. Also, in assay [3], the inhibition stood at 89%.

`C=C(c1cc(OC)c(OC)c(OC)c1)c1ccc2c(c1)c(CO)cn2C`: the half-inhibitory concentration (IC50) in assay [1] was found to be 250 nM; in assay [2], 310 nM; in assay [4] it was 2000 nM; in assay [5] it was 3200 nM. In assay [3], this compound gave an inhibition of 32%.

`C=C(c1cc(OC)c(OC)c(OC)c1)c1ccc2[nH]ccc2c1`: the concentration for half-maximal inhibition (IC50) is 3600 nM in assay [1], 2100 nM in assay [2], 5100 nM in assay [4] and 9000 nM in assay [5]. Also, in assay [3], the inhibition amounted to 36%.

Take `COc1ccc(C(C)c2ccc3c(c2)c(C=NN)cn3C)c(OC)c1OC` (stereo not given): the IC50 is 1800 nM in assay [1], 430 nM in assay [2], 3200 nM in assay [4] and greater than 10000 nM in assay [5]. Also, in assay [3], the inhibition amounted to 0%.

With `COc1ccc(C(=O)c2ccc3c(c2)c(C=O)cn3C)c(OC)c1OC`, the IC50 in assay [1] is 780 nM; in assay [2], 780 nM; in assay [4] it was 5300 nM; in assay [5], greater than 10000 nM. The compound also registered an inhibition in assay [3] of 73%.

Take `COc1cc(C(=CC=O)c2ccc3c(c2)c(C=O)cn3C)cc(OC)c1OC`: the IC50 in assay [1] worked out at 33 nM; in assay [2], 31 nM; in assay [4] it was 220 nM; in assay [5], 340 nM; in assay [6], 7000 nM. In addition, in assay [3], the inhibition was found to be 88%.

With `COc1cc(C(O)c2nc3cc(Br)ccc3n2C)cc(OC)c1OC` (stereo not given), the half-maximal inhibitory concentration (IC50) in assay [1], in assay [2], in assay [4] and in assay [5] was greater than 10000 nM each time. In assay [3], this compound gave an inhibition of 2%.

`C=C(c1cc(OC)c(OC)c(OC)c1)c1ccc2c(c1)c(C(=O)O)cn2C`: the IC50 was determined as 1100 nM in assay [1]; 880 nM in assay [2]; 550 nM in assay [4]; 1100 nM in assay [5]; 5000 nM in assay [6]. This compound also showed an inhibition in assay [3] of 91%.

`COc1cc(C(C)c2ccc3c(c2)c(C)cn3C)cc(OC)c1OC` (stereo not given): the IC50 in assay [1] worked out at 280 nM; in assay [2], 310 nM; in assay [4] it was 310 nM; in assay [5], 320 nM. In addition, in assay [3], the inhibition was 90%.

As to `COc1cc(C(=O)c2nc3ccc(Br)cc3n2C)cc(OC)c1OC`, the IC50 in assay [1] came to 2400 nM; in assay [2], 2300 nM; in assay [4] it was 2700 nM; in assay [5], 10000 nM. This compound came in with an inhibition in assay [3] of 37%.

In the case of `C=C(c1ccc2c(ccn2C)c1)c1ccc(OC)c(OC)c1OC`, the IC50 in assay [1] was 280 nM; in assay [2], 32 nM; in assay [4], 310 nM; in assay [5] it was 730 nM; in assay [6], 4700 nM. In assay [3], this compound had an inhibition of 97%.

With `C=C(c1cc(OC)c(OC)c(OC)c1)c1ccc2c(ccn2C)c1`, the half-maximal inhibitory concentration (IC50) in assay [1] is 2.8 nM; in assay [2], 2.7 nM; in assay [4] it was 3.1 nM; in assay [5], 28 nM; in assay [6], 700 nM. Also, in assay [3], the inhibition was found to be 96%.

For the compound `COc1cc(C(C)c2ccc3[nH]ccc3c2)cc(OC)c1OC` (stereo not given), the IC50 in assay [1] worked out at 3400 nM; in assay [2], 2300 nM; in assay [4] it was 3300 nM; in assay [5], 4900 nM. This compound came in with an inhibition in assay [3] of 5%.

As to `C=C(c1ccc2c(c1)c(C=NO)cn2C)c1ccc(OC)c(OC)c1OC`, the IC50 is 270 nM in assay [1]; 34 nM in assay [2]; 320 nM in assay [4]; 290 nM in assay [5]; 4000 nM in assay [6]. For the same compound, the inhibition in assay [3] stood at 95%.

On to `COc1ccc(C(C)c2ccc3c(ccn3C)c2)c(OC)c1OC` (stereo not given), for which the IC50 in assay [1] came out at 370 nM; in assay [2], 310 nM; in assay [4] it was 330 nM; in assay [5], 470 nM. Further, in assay [3], the inhibition amounted to 87%.

Regarding `C=C(c1cc(OC)c(OC)c(OC)c1)c1ccc2c(c1)c(C=O)cn2C`, the IC50 turned out to be 28 nM in assay [1]; 20 nM in assay [2]; 62 nM in assay [4]; 3000 nM in assay [5]; 900 nM in assay [6]. Moreover, in assay [7], the inhibition entry is “Active”. The inhibition in assay [3] stood at 100%.

On to `COc1cc(C(O)c2nc3ccc(Br)cc3n2C)cc(OC)c1OC` (stereo not given), for which the IC50 in assay [1], in assay [2], in assay [4] and in assay [5] was greater than 10000 nM each time. The same compound returned an inhibition in assay [3] of 22%.

In the case of `COc1cc(/C(=C\C=O)c2ccc3c(c2)c(C=O)cn3C)cc(OC)c1OC`, the IC50 is 29 nM in assay [1], 30 nM in assay [2], 170 nM in assay [4] and 320 nM in assay [5]. The inhibition in assay [3] was 96%.

Turning to `C=C(c1ccc2c(c1)c(CO)cn2C)c1ccc(OC)c(OC)c1OC`, the IC50 amounted to 220 nM in assay [1], 300 nM in assay [2], 460 nM in assay [4] and 440 nM in assay [5]. This compound had an inhibition in assay [3] of 32%.

As to `COc1ccc(C(=O)c2ccc3c(c2)c(C#N)cn3C)c(OC)c1OC`, the IC50 was 290 nM in assay [1], 270 nM in assay [2], 310 nM in assay [4] and 2000 nM in assay [5]. Further, the inhibition in assay [3] stood at 40%.

On to `COc1ccc(C(=O)c2ccc3c(ccn3C)c2)c(OC)c1OC`, for which the IC50 in assay [1] is 240 nM; in assay [4] it was 240 nM; in assay [5] it was 380 nM; in assay [6], 400 nM. Besides, the inhibition in assay [3] turned out to be 100%.

Regarding `COc1cc(C(=O)c2ccc3c(ccn3C)c2)cc(OC)c1OC`, the IC50 in assay [1] amounted to 27 nM; in assay [2] it was 25 nM; in assay [4], 27 nM; in assay [5] it was 190 nM; in assay [6], 7900 nM. For the same compound, in assay [3], the inhibition worked out at 98%.

For `COc1cc(C(=O)c2ccc3c(c2)c(C=O)cn3C)cc(OC)c1OC`, the IC50 was 310 nM in assay [1]; 320 nM in assay [2]; 3000 nM in assay [4]; greater than 10000 nM in assay [5]; 16900 nM in assay [6]. The compound also gave an inhibition in assay [3] of 61%.
